Source: ChEMBL document CHEMBL4513216, “Probing the Open Global Health Chemical Diversity Library for Multistage-Active Starting Points for Next-Generation Antimalarials” (ACS Infect Dis, 2020)

Test: Toxicity liver stage against HepG2, at 10uM
Type: cell-based
Design: test concentration 10 uM, cell line HepG2-A16-CD81EGFP
Settings: human, HepG2-A16-CD81EGFP cells; read-out: INHIBITION
In short: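 Uninfected HepG2-A16-CD81EGFP cells, 3 × 10^3 per well, 1536-well, plated on prespotted compound at 10 μM final, parasite-free screening media added to match infected plates; puromycin 10 μM positive, DMSO 0.5% negative; run in parallel with 48 h PbLuc assay at 37 °C, 5% CO2; viability by CellTiter-Glo luminescence, normalized to controls.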

SMILES	cytotoxicity at 10 µM [%]
COCCN(C(=O)c1cc(C)no1)c1ccc(C#N)cc1	6.51
Cc1cccc(CN2CCc3nnc(CN4CCCC4=O)n3CC2)n1	5.31
O=C(c1cnccn1)N1CCn2cnc(COCC3CC3)c2C1	7.14
O=C(NCc1ccco1)[C@H]1CC[C@@H]2[C@@H](CCN2Cc2nccs2)O1	2.67
Cc1nn(CC(=O)Nc2ccon2)c(C)c1Br	9.62
Cc1c(C)n(Cc2ccncc2)c2nc3c(c(N)c12)CCCCC3	1.26
Cc1noc(C)c1C(=O)NCC(C)N(C)C (configuration not stated)	-8.4
CNc1nnc(CCn2nc(C)c(Br)c2C)s1	2.83
Cc1nc(C(=O)N2CCC(c3cc(CCO)n(C)n3)C2)co1 (configuration not stated)	-5.42
Nc1nccnc1C(=O)NCCCNc1ccc(C(F)(F)F)cn1	-8.16
CCS(=O)(=O)NCC(=O)NC(c1cc(C)sc1C)C(C)C (configuration not stated)	3.77
Cn1cc(CN2CCOCC3(C2)CN(c2ccccc2)C(=O)CO3)cn1 (configuration not stated)	0.436
CC(C)NC(=O)[C@H]1CCS(=O)(=O)[C@@H]2CN(c3ncccn3)C[C@H]12	-123
O=C(NC1CCN(c2cccc(OC(F)(F)F)c2)C1=O)C1CCC1 (configuration not stated)	-3.11
Cc1csc(C2CCCCN2C(=O)CCn2cncn2)n1 (configuration not stated)	-6.32
CS(=O)(=O)N1CCO[C@@H]2CN(Cc3ccncc3)C[C@@H]2C1	4.5
CC(C)Cc1cc(NC(=O)c2ccncc2)n(C)n1	-0.502
CCn1nnnc1-c1cccc(NC(N)=O)c1	8.92
CN1CCC(n2nc(Cc3cccc(Cl)c3)nc2Cn2ccnc2)CC1	10.8
Cc1ccc(C(=O)N2CCC3(CCN3c3ncccn3)C2)cn1 (configuration not stated)	-135
CCc1c(C)nc2cc(C3CCN(Cc4ccccc4F)C3)nn2c1O (configuration not stated)	1.7
Cc1cc(NC(=O)N(CCC#N)CCCN(C)C)ccc1F	-57.7
CC(=O)NCCCNCc1cc(F)ccc1Br	-0.595

SMILES	cytotoxicity at 10 µM [%]
CCC(C)(O)CNc1ccc(S(=O)(=O)C(F)F)cc1 (configuration not stated)	12.2
O=c1ccc(-c2cccs2)nn1CN1CCN(Cc2ccccc2)CC1	-3.73
c1ccc2oc(CCCN3CCCC3c3noc(C4CC4)n3)nc2c1 (configuration not stated)	-13.5
CC(C)OCc1ncn2c1CN(Cc1ccoc1)CCC2	-75.7
Cc1c[nH]c(C(=O)N2CCC(c3nnc(CN(C)CCO)n3C)CC2)c1	-3.52
COc1ccnc(N2CCN(C(=O)NCc3ccc(C)s3)CC2)n1	-2.45
Cc1cc(C)n(C2CCCN(C(=O)c3ccc(NC4CC4)nc3)C2)n1 (configuration not stated)	5.25
Cc1cc(C)c(S(=O)(=O)Nc2c(C)noc2C)cc1C(=O)O	-8.18
CC(C)Cc1cc(C(=O)N2CCCN(c3cccnn3)CC2)[nH]n1	-10.5
Cc1cccc(COC2COC3(CCN(Cc4ccoc4)CC3)C2)n1 (configuration not stated)	-0.211
CCN(C)C[C@@H]1CN(Cc2cccc(Cl)c2)C[C@@H]1CO	2.45
CN(C)C(=O)N1C[C@@H]2COC[C@]2(CNS(C)(=O)=O)C1	-1.47
O=C(C[C@@H]1COC[C@H]2CN(Cc3cccnc3)C[C@@H]12)NCC1CC1	0.752
OC1CCN(c2ccnc3c(F)cc(Br)cc23)CC1	11.6
COCCOc1ncccc1C(=O)Nc1c(C)cnn1CC1CC1	3.36
CC(=O)N1CCC(CCc2ccnc(Nc3ccccn3)c2)CC1	5.57
NC1(C(=O)NCC2CCCN(Cc3cccc4nonc34)C2)CCC1 (configuration not stated)	-43.8
Cc1c(NCc2cccnc2)cccc1C(=O)N1CCC(N(C)C)C1 (configuration not stated)	14.1
O=C(CC1CCc2ccccc21)NC1(C(=O)O)CCCC1 (configuration not stated)	-11.9
CN(Cc1cncnc1)[C@@H]1CN(C(=O)C2CC2)[C@@H]2CCCO[C@H]12	-112
CCCN(C(=O)CNC1CCc2ncnn2C1)C1=CCCCC1 (configuration not stated)	1.76
Cc1cc(CNc2ccc(C(=O)N3CCCC(C)C3)cc2C)no1 (configuration not stated)	-3.92
c1csc(SCC2CN=C(N3CCOCC3)S2)c1 (configuration not stated)	10.3

SMILES	cytotoxicity at 10 µM [%]
O=C1N(CCO)CCCC12CCN(Cc1noc(C3CCCC3)n1)C2 (configuration not stated)	-0.973
O=C(CN1CCCC(c2ncc[nH]2)C1)NCC(F)(F)F (configuration not stated)	9.37
Cc1cc(C)n(C2CN(C(=O)Cn3c(C)cc(=O)c4ccccc43)C2)n1	-5.56
Cc1ccc(Nc2nccc(C3CCN(C(=O)CO)C3)n2)nc1 (configuration not stated)	-2.56
CCCS(=O)(=O)N1CCCC(c2nc(-c3ccccc3)c[nH]2)C1 (configuration not stated)	16.2
CSCCCN1CC[C@@]2(O)CCN(c3ncccn3)C[C@H]2C1	-4.53
CCc1noc(C2CCCCN2C(=O)c2ccoc2C)n1 (configuration not stated)	12.5
Cc1ccc(N2CC[C@H]3C[C@H](C(=O)NCc4ccco4)O[C@H]3C2)nn1	-3.03
Cc1cc(CN2CCc3cncnc3C2)on1	4.13
Cc1nc(COC[C@H]2CCC[C@@]23CN(C(C)C)CCO3)cs1	-86.7
O=c1[nH]c2c(-c3ccccn3)nsc2c(=O)n1CC1CCCO1 (configuration not stated)	9.26
CN(C(=O)c1cccnc1)C1CCCN(CCc2ccccc2)C1 (configuration not stated)	-3.59
CC1=C(CCN2CCCC(O)C2)C(C)(C)CCC1 (configuration not stated)	3.43
COc1ncccc1CNC(=O)c1cc(Cl)ccn1	-7.51
COCC(=O)N1CCC2(CCC2N(C)Cc2ccco2)CC1 (configuration not stated)	0.169
Cc1cc(C)nc(C2CCCN2C(=O)c2cnccn2)n1 (configuration not stated)	3.74
Cc1nc2ccc(CN3CC4(CCOC4)CCC3=O)cc2[nH]1 (configuration not stated)	11.7
CS(=O)(=O)c1cccc(C(N)c2ccc(F)c(F)c2)c1 (configuration not stated)	6.62
CN(C)C(=O)C1(Oc2ccc(Cl)cc2)CCNCC1	13.7
CS(=O)(=O)N1CCOCC2(CCN(Cc3ccc[nH]3)CC2)C1	-7.02
O=c1ccc2c([nH]1)CCC(NS(=O)(=O)C1CC1)C2 (configuration not stated)	3.66
COc1ccc(C)cc1S(=O)(=O)NCCC(O)c1ccccc1 (configuration not stated)	0.197
O=C(c1cnccn1)N1C[C@@H](OCc2cccnc2)[C@H]2OCCC[C@H]21	-2.78

SMILES	cytotoxicity at 10 µM [%]
Cc1cncnc1C1CCN(CC(N)=O)CC1	-6.84
CC(=O)N(Cc1ncc(C)o1)C1CCN(Cc2ccc(F)c(F)c2)C1 (configuration not stated)	13.4
CCc1ccc2c(C3CN(C(C)=O)C3)ncn2c1	2.16
NC(=O)c1ccc(S(=O)(=O)NCCc2ccccn2)cc1	-16
COc1ccc(NC(=O)c2cc3c([nH]c2=O)CCCC3=O)c(OC)c1	-0.0455
CC(=O)NCc1ccc(C(=O)Nc2ccc3c(c2)C(=O)NC3)cc1	0.202
CCOCc1cccc(S(=O)(=O)N2CCSCC2)c1	1.26
N#CCCN(CCC#N)C(=O)c1ccc(OCC2CC2)cc1	-10.8
COc1ccc(-c2noc(CN3CCc4cncnc4C3)n2)cc1	-0.215
CN(C)CCN1C(=O)C2(CCN(CC3CC3)CC2)c2ccccc21	-120
CC(C)Sc1ncccc1C(=O)NCc1ccoc1	-0.945
O=C(CN1C(=O)CCNC1=O)N1CCC(c2ccc(F)cc2)C1 (configuration not stated)	4.3
COc1cc(N2CCC3(CCCN(Cc4ccccn4)C3)C2)ncn1 (configuration not stated)	-88.6
Cn1cc2c(n1)C(COCC1CC1)CN(Cc1ccccn1)C2 (configuration not stated)	-1.8
Cc1nnc2n1CCN(C(=O)c1cc(C)n(-c3ccccc3)c1C)C2	-4.94
Cc1cnc(CN2CC=C(c3c[nH]c4ncccc34)CC2)o1	25
Cc1nn(C)c(C)c1S(=O)(=O)N1C[C@@H]2C[C@@H](C)O[C@@H]2C1	0.788
Cc1nc2[nH]cnc(Nc3cnn(C)c3)c-2n1	5.59
Cc1[nH]nc2ncc(C(=O)N3CCN(CCC(C)C)CC3)cc12	0.977
Cn1ncc2c(N3CC(N4CCCCC4)C3)nc(-c3ccncc3)nc21	5.18
c1cnnc(N2CCCC(NCc3ccc(-n4cccn4)cc3)C2)c1 (configuration not stated)	0.241
COc1cccc(SCCCn2cnc3c(N)ncnc32)c1	11.7
CSc1ccc(C(C)NC(=O)c2cc(C)on2)cc1 (configuration not stated)	6.01

SMILES	cytotoxicity at 10 µM [%]
N#Cc1cccc(CN2CCC3(CC(C(=O)NCC4CC4)=NO3)C2)c1 (configuration not stated)	8.73
CN(C)Cc1nc(C(C)(C)NC(=O)c2nc3ccccc3s2)no1	8.61
CCOc1ccc(NC(C)C(=O)NCCc2cccs2)cc1CO (configuration not stated)	-6.79
CN(Cc1c(F)cccc1Cl)C(=O)c1cnn(CCN2CCCCC2)c1	-19.1
CN1CC=C(c2noc(CCC(=O)N3CCc4ccccc43)n2)CC1	7.22
O=C(c1ccsc1)N1C[C@@H](CN2CCCC2)[C@@H](CO)C1	15.2
OC(CN1CCN(Cc2ccccc2)CC1)C1CC1 (configuration not stated)	3.3
CC(=O)NCCC(=O)NC1(c2ccc(Cl)c(Cl)c2)CC1	7.49
CN(C)C(=O)CN1C[C@H]2CC[C@@H](C1)N(Cc1cc(F)ccc1F)C2	-24
O=C(O)c1cn(CC2CCCN(c3nccc4occc34)C2)nn1 (configuration not stated)	-5.17
O=C(c1c(F)cc(Br)cc1F)N1CCc2cnccc21	-10.1
CCC(=O)NCC(=O)NC(Cc1ccccc1)c1sccc1C (configuration not stated)	9.25
CC(O)CN1CCC(CNCc2cccc(Cl)c2)CC1 (configuration not stated)	-23.8
CCSc1cc(C(=O)N(CC(F)F)C(C)C)ccn1	4.64
CN1C[C@@H](N)C[C@H]1C(=O)N1CCC(CCCc2ccccc2)CC1	-8.29
CCN(CC)CCNCC1CCOC(C)(C)C1 (configuration not stated)	-6.87
COc1cc2c(cc1CNCc1cccnc1OC)OC(C)C2 (configuration not stated)	3.67
COc1ccc(C(C)(C)C)cc1CN1CCn2c(CO)nnc2C1	10.4
OCC1N(Cc2ccco2)C2CCC1(O)CC2 (configuration not stated)	3.1
N#Cc1ccc(N2CCN(c3ccc4nncn4n3)CC2)nc1	-13.3
